Compounds with a hit are over-represented: about 2.7% of the library has one in this group of screens.
SIAE inh = human SIAE inhibitors, primary screen, biochemical, fluorescence polarization, FP-Rh probe, 1536-well HTS; Sialate O-acetylesterase (Homo sapiens), Q9HAT2; SIAE FP-Rh probe binding; inhibition, % at 9.66 µM; 0.69% of 370,000 active; AID 1053197, 2014;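 active = inhibition above a cutoff: mean of compounds within the control limits plus 3 SD of those, cut at about 17% in these data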
mABHD4 FP = ABHD4 inhibitors, primary screen, biochemical, fluorescence polarization, mouse. AID 720543, 2013. inhibition, % at 8.92 µM. purified mABHD4, FP-Rh probe fluorescence polarization. (Lyso)-N-acylphosphatidylethanolamine lipase (Mus musculus), Q8VD66. 0.54% of 370,000 active;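 active = inhibition exceeding the mean over every tested compound plus 3 SD, cut at about 30% in these data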
Target sequence (Q8VD66 whole entry, looked up): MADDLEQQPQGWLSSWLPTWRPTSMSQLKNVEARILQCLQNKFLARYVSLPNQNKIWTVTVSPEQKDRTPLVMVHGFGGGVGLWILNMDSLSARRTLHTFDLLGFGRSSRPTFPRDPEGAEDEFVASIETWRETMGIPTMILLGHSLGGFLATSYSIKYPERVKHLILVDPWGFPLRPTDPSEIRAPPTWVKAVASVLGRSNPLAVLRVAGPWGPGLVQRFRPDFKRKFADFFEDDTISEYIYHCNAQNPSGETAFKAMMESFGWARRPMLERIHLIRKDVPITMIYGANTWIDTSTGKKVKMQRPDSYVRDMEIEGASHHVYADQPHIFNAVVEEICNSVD
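Assay system: Wild-type mouse ABHD4 protein | Medium: HEPES pH 7.0 buffer, 150 mM NaCl, 0.01% Pluronic F-127 | Incubation: Enzyme–compound pre-incubation 45 min, then probe 60 min, both 25 °C | Technique: Fluorescence polarization with parallel and perpendicular emission, 525/598 nm | Evaluation: % inhibition of FP-Rh probe binding versus controls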
PRMT1 inh = PRMT1 methyltransferase inhibitors, primary screen, biochemical, fluorescence polarization; Protein arginine N-methyltransferase 1 (Homo sapiens), Q99873; recombinant PRMT1, activity-based probe fluorescence polarization; inhibition, % at 2.79 µM; 1.3% of 370,000 active; AID 652257, 2013;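 active = inhibition above about 21% made by adding two undisclosed values, limit read from the data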
HTRA1 inh = HTRA1 serine protease inhibitors, primary screen, biochemical, fluorescence polarization, HTS; Q92743; recombinant HTRA1, FP-rhodamine activity-based probe; inhibition, % at 5.96 µM; 0.5% of 340,000 active; in the data active = inhibition above about 36%
TCR-CD3 inh = inhibitors of human TCR-CD3 interaction, primary screen, biochemical, fluorescence, TAMRA-labeled TCR probe. inhibition, % at 9.4 µM. 0.37% of 360,000 active; in the data active = inhibition above about 19%;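 also: recombinant mutant TCR 2C K166C tagged with TAMRA read by polarization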
PRMT1 confirm = PRMT1 methyltransferase inhibitors, confirmation, biochemical, fluorescence polarization, triplicate. shares compounds with PRMT1 inh. recombinant His-PRMT1, activity-based probe fluorescence polarization. inhibition, % at 2.79 µM. 42% of 3,300 active;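 active = mean inhibition across replicates above the hit cutoff derived for the earlier primary screen, cut at about 22% in these data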
Hits are given with their value; i = inactive; nt = no result shown; ! = not confirmed by another sample.

SMILES | SIAE inh | mABHD4 FP | PRMT1 inh | HTRA1 inh | TCR-CD3 inh | PRMT1 confirm
[N-]=C=C1C(=S)NC(=O)[C@H]([n+]2ccccc2)[C@H]1c1ccc(Cl)cc1 | i | i | 25.4 | i | i | 31.6
CCOC(=O)c1c(-c2ccccc2)csc1NC(=O)CSc1nnc(C)s1 | i | i | i | i | i | nt
CNc1ncnc2c1ncn2[C@H]1CN(Cc2ccc(F)cc2)C[C@@H](CO)O1 | i | i | i | nt | i | nt
CC(C)(Cc1nc2ccccc2[nH]1)c1nc2ccccc2[nH]1 | i | i | i | i | i | nt
COc1ccc(N(C)S(=O)(=O)c2cccc(C(=O)N3CCN(c4ccccc4)CC3)c2)cc1 | i | i | i | i | i | nt
CCc1noc(C)c1C(=O)OC(C)C(=O)Nc1cc([N+](=O)[O-])ccc1OC (centres undefined) | i | i | 98 | i | i | i
COC(=O)C1=C(C)N(C)C(=NCc2ccc(C(F)(F)F)cc2)NC1c1cccc(F)c1 (centres undefined) | i | i | i | nt | i | nt
COc1ccc(-n2nc(C(=O)NCC(=O)NCc3cccc(F)c3)c3ccccc3c2=O)cc1Cl | i | i | i | i | i | nt
O=C1CCNc2ccc(-c3ccccc3)cc21 | i | i | 75 | i | i | 79
COc1ccc(/C=C2\N=C(c3ccc(C)cc3)OC2=O)cc1 | i | i | i | i | i | nt
COc1ccc(-c2ccc3c(n2)CCCN3S(=O)(=O)c2ccc(C#N)cc2)cc1 | i | i | 45 | nt | i | 26
COCc1cc(CNC(=O)C2CCC(=O)N(Cc3cccc(OC)c3)C2)[nH]n1 (centres undefined) | i | i | i | i | i | nt
CCOC(=O)c1c(-c2ccc(C)o2)csc1NC(=S)NC(=O)c1ccccc1Br | i | i | 54.5 | i | i | i
Nc1nc(-c2ccco2)c(-c2ccco2)s1 | i | i | 40 | i | i | i
CCOC(=O)c1ccc(N2C(=O)c3n[nH]c(-c4ccco4)c3C2c2cccc([N+](=O)[O-])c2)cc1 (centres undefined) | i | i | 60 | i | i | i
COc1ccc(-c2nc3c(c(SCC(=O)Nc4cccc(O)c4)n2)Cc2c(CO)cnc(C)c2O3)cc1 | i | i | i | i | i | nt
O=C(O)/C=C/C(=O)N1N=C(c2ccco2)CC1c1ccco1 (centres undefined) | i | i | 43 | i | i | i
Cc1cc(C)c(S(=O)(=O)Cc2ccccc2)c(Cl)n1 | i | i | i | i | i | nt
COc1ccc(NC(=O)CSc2nnnn2C2CC2)cc1S(=O)(=O)N1CCOCC1 | i | i | 38.0 | i | i | i
CN1CCC2(CC1)C1CN(C)CC=C1C(C#N)=C(N)C2(C#N)C#N (centres undefined) | i | i | 40 | i | i | 22!
CSc1ccccc1OCc1cc(C(=O)N[C@H]2CCCCNC2=O)no1 | i | i | i | i | i | nt
CCn1c(=O)c2ccccc2n(Cc2ccccc2C)c1=O | i | i | i | i | i | nt
Cc1ccc(C2c3sc(=O)[nH]c3SC3C4CC(C5C(=O)N(C(C)C(=O)O)C(=O)C45)C23)cc1 (centres undefined) | i | i | 59.1 | i | i | i
O=C(N/N=C/c1ccc(OCc2ccccc2)cc1)c1ccncc1 | i | i | i | i | i | nt
CC(=O)O[C@H]1C[C@@H](n2cnc3c(Cl)ncnc32)[C@@H]2OC(C)(C)O[C@@H]21 | i | i | i | nt | i | nt
SMILES | SIAE inh | mABHD4 FP | PRMT1 inh | HTRA1 inh | TCR-CD3 inh | PRMT1 confirm
CC(=O)c1cccc(-n2c(CCC(=O)O)ccc2-c2cccs2)c1 | i | i | 67.7 | i | i | i
c1ccc([C@H]2CN3C(=N2)Sc2ccccc23)cc1 | i | i | 29 | i | i | i
C[C@@H]1O[C@H](C2CCCC2)Cc2[nH]c(=S)[nH]c(=O)c21 | i | i | i | nt | i | nt
O=[N+]([O-])c1cnc(Sc2ccncn2)s1 | i | i | 26 | i | i | 31
CC(C)N(CCCNC(=O)Cn1c(=O)c2cccn2c2ccccc21)Cc1ccccc1 | i | i | i | i | i | nt
O=C(CNC(=O)c1cccc(Br)c1)N/N=C/c1cccs1 | i | i | i | i | i | nt
Cc1ccc(NC(=S)NCC23C=CC(O2)C2C(=O)N(c4ccc(C)cc4)C(=O)C23)cc1 (centres undefined) | i | i | 91 | i | i | 50
COC(=O)c1cc(NC(=O)NC2CCCCN(Cc3ccc(Cl)cc3)C2=O)cc(C(=O)OC)c1 (centres undefined) | i | i | i | nt | nt | nt
CN1CCN(NC(=O)CN2C(=O)S/C(=C\c3c(Cl)cccc3Cl)C2=O)CC1 | i | i | 26 | i | i | i
CCOC(=O)C1(C)CCCN1C(=O)c1cc(F)ccc1C (centres undefined) | i | i | i | nt | i | nt
O=C(CC(=O)c1cc(Cl)ccc1O)c1ccccc1 | i | i | i | i | i | nt
Cc1c(Cc2ccc3c(c2)OCO3)sc(NC(=O)C2CC2)c1C(N)=O | i | i | 30 | i | i | i
CC(=O)OC(C(=O)Nc1nccs1)c1ccccc1 (centres undefined) | i | i | i | i | i | nt
CC(=O)Nc1ccc(SCCCC(=O)c2ccccc2)cc1 | i | i | 35 | i | i | 39
Cn1c(NC(=O)c2ccccc2)nc(Cc2ccccc2)c1Cc1ccccc1 | i | i | i | nt | nt | nt
O=C(Cc1ccccc1)Nc1nc(=O)c2ccccc2s1 | i | i | 48 | i | i | i
O=c1cc(-c2ccccc2)nc2cc(-c3ccco3)[nH]n12 | i | i | 30 | i | i | i
O=C(Nc1nccs1)C(Br)C(Br)c1ccccc1 (centres undefined) | i | i | 65 | i | i | 59
Cc1ccc(-n2sc3cc(F)ccc3c2=O)c(C)c1 | i | i | 91.9 | i | i | 81.2
O=C(CCn1nnc(-c2cccs2)n1)N1CCCCC1 | i | i | i | nt | nt | nt
N#Cc1cc2c([nH]c1=S)CCCC2 | i | i | 32 | i | i | i
COc1ccc(NC(=O)CN(c2ccc(F)cc2)S(=O)(=O)c2ccccc2)c(OC)c1 | i | i | i | i | i | nt
Cc1cc(C(=O)N2CCC2(C)C(=O)NS(=O)(=O)c2ccccc2Cl)nn1C (centres undefined) | i | i | i | nt | i | nt
Cc1oc(=O)c(NC(=O)c2cccc(Cl)c2)cc1C(=O)c1ccccc1 | i | i | 51 | i | i | 24
O=C(/C=C/c1ccccc1)CCN1CCOCC1 | i | i | 27 | i | i | 58
O=[N+]([O-])c1cc(-c2ccc(C(=S)N3CCOCC3)o2)ccc1Cl | i | i | 44 | i | i | i
COc1ccc(CN(C(=O)Cc2c[nH]c3ccccc23)C(C(=O)NC2CCCCC2)c2ccc(C)o2)cc1 (centres undefined) | i | i | i | i | i | nt
O=C1N(Cc2ccccc2)CC2(Br)COCOC12O (centres undefined) | i | i | 90 | i | i | 91

Bioassay records deposited in PubChem BioAssay by The Scripps Research Institute Molecular Screening Center.
